Here are results for 5 compounds from PubChem BioAssay AID686919 (Broad Institute, 2013).

This assay relates to cruzain (cruzipain) [Trypanosoma cruzi]. As to the kind of experiment: cruzain protease inhibitors, dose response, mechanism study for T. cruzi phenotypic hit project, biochemical, dry powder, percent inhibition (AID 686919). The following applies: recombinant cruzain, Z-Phe-Arg-AMC fluorescence rate; at 10 µM (top of the series). The procedure, abridged: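 test system = recombinant cruzain | buffer or medium = 100 mM NaOAc pH 5.5, 5 mM DTT, 0.01% Triton X-100 | reagent = fluorogenic substrate Z-Phe-Arg-AMC at 10 µM final | schedule = 5 min room-temperature enzyme–compound preincubation, followed by 3 min rate reading | measured by = AMC fluorescence rate, 355/460 nm | evaluation = release rate versus DMSO control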

The source made the active and inactive calls.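 How the source made its calls: active means remaining cruzain activity at or below half of the DMSO control at 10 µM, implied only; inactive means remaining activity above half of control.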

`CN(C)C(=O)c1cccc(-c2ccc([C@H]3[C@H](CO)N4CCCCN(C(=O)CC5CC5)C[C@@H]34)cc2)c1`: the remaining cruzain activity (% of DMSO control) was 83.3% (inactive).
Regarding `O=C(C1CCC1)N1CCCCN2[C@@H](CO)[C@H](c3ccc(Br)cc3)[C@@H]2C1`, the remaining cruzain activity (% of DMSO control) is 133% (inactive).
Turning to `CN(C)C(=O)c1cccc(-c2ccc([C@H]3[C@H](CO)N4CCCCN(C(=O)C5CCCCC5)C[C@@H]34)cc2)c1`, the remaining cruzain activity (% of DMSO control) was 72.3% (inactive).
With `CN(C)C(=O)c1cccc(-c2ccc([C@H]3[C@H](CO)N4CCCCN(C(=O)C5CC5)C[C@@H]34)cc2)c1`, the remaining cruzain activity (% of DMSO control) is 104% (inactive).
In the case of `CN(C)C(=O)c1cccc(-c2ccc([C@H]3[C@H](CO)N4CCCCN(C(=O)C5CCC5)C[C@@H]34)cc2)c1`, the remaining cruzain activity (% of DMSO control) is 106% (inactive).
